ChEMBL document CHEMBL2150971, “Selective depletion of mutant p53 by cancer chemopreventive isothiocyanates and their structure-activity relationships” (J Med Chem, 2011)
The source made the active and inactive calls.

Columns and labels:
[1] = test system: Cellular tumor antigen p53 (Homo sapiens), P04637 [G245C]; assay: Induction of p53 G245C mutant depletion in human NCI-H596 cells at 20 uM by immunoblot analysis; format: cell-based
[2] = test system: Cellular tumor antigen p53 (Homo sapiens), P04637 [R280K]; assay: Induction of p53 R280K mutant depletion in human MDA-MB-231 cells at 10 uM by immunoblot analysis; format: cell-based
How it was run: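 MDA-MB-231 cells treated with 10 µM for 24 h; whole-cell lysates immunoblotted for p53 (DO-1) with β-actin loading control, ECL.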

[3] = biological target: Cellular tumor antigen p53 (Homo sapiens) (UniProt P04637); assay: Induction of p53 depletion in human A549 cells at 20 uM incubated for 2 to 24 hrs by immunoblot analysis; format: cell-based
How it was run: (§1)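 Wild-type p53 lines HCT116, A549 and MCF-7 treated with 20 µM for 2, 4, 8 and 24 h; lysates immunoblotted for p53 (DO-1) and β-actin, ECL.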

[4] = test system: Cellular tumor antigen p53 (Homo sapiens), P04637 [R280K]; assay: Induction of p53 R280K mutant depletion in human MDA-MB-231 cells at 15 uM by immunoblot analysis; format: cell-based; details: TDE = time-dependent effect
How it was run: (§2)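 Mutant-p53 lines SCC-4, MDA-MB-468 and MDA-MB-231 exposed to 15 µM for a time course; lysates immunoblotted with p53 DO-1 and β-actin antibodies, ECL detection.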

[5] = test system: Cellular tumor antigen p53 (Homo sapiens), P04637 [R273H]; assay: Induction of p53 R273H mutant depletion in human MDA-MB-468 cells at 15 uM by immunoblot analysis; format: cell-based; details: TDE = time-dependent effect; how it was run: as §2
DU-145 = assay: Induction of p53 […] mutant depletion in human DU145 cells at 10 uM by immunoblot analysis; format: cell-based; details: TDE = time-dependent effect
How it was run: (§3)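 DU145 and SW480 cells exposed to 10 µM for a time course; lysates immunoblotted with p53 DO-1 and β-actin antibodies, ECL detection.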

[6] = test system: Cellular tumor antigen p53 (Homo sapiens), P04637 [R273H]; assay: Induction of p53 R273H mutant depletion in human SW480 cells at 10 uM by immunoblot analysis; format: cell-based; details: TDE = time-dependent effect; how it was run: as §3
[7] = test system: Cellular tumor antigen p53 (Homo sapiens), P04637 [P151S]; assay: Induction of p53 P151S mutant depletion in human SCC4 cells at 15 uM by immunoblot analysis; format: cell-based; details: SCC-4, TDE = time-dependent effect; how it was run: as §2
[8] = biological target: Cellular tumor antigen p53 (Homo sapiens) (UniProt P04637); assay: Induction of p53 depletion in human HCT116 cells at 20 uM incubated for 2 to 24 hrs by immunoblot analysis; format: cell-based; details: HCT-116; how it was run: as §1
[9] = biological target: Cellular tumor antigen p53 (Homo sapiens) (UniProt P04637); assay: Induction of p53 depletion in human MCF7 cells at 20 uM incubated for 2 to 24 hrs by immunoblot analysis; format: cell-based; how it was run: as §1
[10] = biological target: Cellular tumor antigen p53 (Homo sapiens) (UniProt P04637); assay: Induction of p53 depletion in human MCF10A cells at 15 uM incubated for 2 to 24 hrs by immunoblot analysis; format: cell-based; details: MCF-10A
How it was run: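 MCF-10A normal mammary epithelial cells treated with 15 µM for 2, 4, 8 and 24 h; lysates immunoblotted for p53 (DO-1) and β-actin, ECL.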

[11] = biological target: Cellular tumor antigen p53 (Homo sapiens) (UniProt P04637); assay: Induction of p53 activation in human MCF7 cells at 20 uM incubated for 24 hrs by immunoblot analysis; format: cell-based; how it was run: as §1
H1299 [12] = assay: Induction of temperature sensitive p53 143A mutant depletion in human H1299 cells at 15 uM incubated for 24 hrs at 37 degC by immunoblot analysis; format: cell-based
H1299 [13] = assay: Induction of temperature sensitive p53 143A mutant depletion in human H1299 cells at 15 uM incubated for 24 hrs at 32.5 degC by immunoblot analysis; format: cell-based
H1299 [14] = assay: Induction of non-temperature sensitive p53 175H mutant depletion in human H1299 cells at 15 uM incubated for 24 hrs at 37 degC by immunoblot analysis; format: cell-based
H1299 [15] = assay: Induction of non-temperature sensitive p53 175H mutant depletion in human H1299 cells at 15 uM incubated for 24 hrs at 32.5 degC by immunoblot analysis; format: cell-based
[16] = test system: Cellular tumor antigen p53 (Homo sapiens), P04637 [G245C]; assay: Induction of covalent cysteine modification at p53 G245C mutant in human NCI-H596 cells at 100 uM incubated for 1 hr by monochlorobimane fluorometric assay; format: cell-based
A549 = assay: Induction of apoptosis in human A549 cells expressing wild type p53 assessed as caspase-3 activation incubated for 24 hrs; format: functional, cell-based
How it was run: (§4)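 Cells treated with DMSO or drug for 24 h, lysed in ice-cold kit buffer; 100–200 µg protein incubated with Ac-DEVD-p-nitroaniline at 37 °C for 2–4 h; p-nitroanilide read at 405 nm; mean ± SD of three independent experiments.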

NCI-H596 [17] = assay: Induction of apoptosis in human NCI-H596 cells expressing p53 G245C mutant assessed as caspase-3 activation incubated for 24 hrs; format: functional, cell-based; how it was run: as §4
MCF7 = assay: Induction of apoptosis in human MCF7 cells expressing wild type p53 assessed as caspase-3 activation incubated for 24 hrs; format: functional, cell-based; how it was run: as §4
MDA-MB-231 [18] = assay: Induction of apoptosis in human MDA-MB-231 cells expressing p53 R280K mutant assessed as caspase-3 activation incubated for 24 hrs; format: functional, cell-based; how it was run: as §4
MDA-MB-468 = assay: Induction of apoptosis in human MDA-MB-468 cells expressing p53 R273H mutant assessed as caspase-3 activation incubated for 24 hrs; format: functional, cell-based; how it was run: as §4
HCT-116 = assay: Induction of apoptosis in human HCT116 cells expressing wild type p53 assessed as caspase-3 activation incubated for 24 hrs; format: functional, cell-based; how it was run: as §4
SW480 = assay: Induction of apoptosis in human SW480 cells expressing p53 R273H mutant assessed as caspase-3 activation incubated for 24 hrs; format: functional, cell-based; how it was run: as §4
NCI-H596 [19] = assay: Effect on Bax protein expression in human NCI-H596 cells by immunoblot analysis; format: functional, cell-based
How it was run: (§5)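 H596 lung cancer cells treated with 15 µM; whole-cell lysates in HEPES pH 7.4/Triton X-100 lysis buffer with protease and phosphatase inhibitors; equal protein resolved on 4–12% Bis-Tris gels, transferred to PVDF, immunoblotted; ECL detection.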

[20] = test system: Cellular tumor antigen p53 (Homo sapiens), P04637 [G245C]; assay: Induction of p53 G245C mutant depletion in human NCI-H596 cells incubated for 2 to 6 hrs by immunoblot analysis; format: cell-based
How it was run: (§6)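 H596 cells (G245C p53), maintained in DMEM or RPMI-1640 with 10% FBS, treated either at 15 µM for varying times up to 24 h or at varying concentrations (10–60 µM) for 2 h; whole-cell lysates, equal protein on SDS gels, PVDF, blotted with p53 DO-1 and β-actin antibodies, ECL.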

[21] = test system: Cellular tumor antigen p53 (Homo sapiens), P04637 [G245C]; assay: Induction of p53 G245C mutant depletion in human NCI-H596 cells at 15 uM by immunoblot analysis; format: cell-based; details: TDE = time-dependent effect; how it was run: as §6
NCI-H596 [22] = assay: Effect on DR5 protein expression in human NCI-H596 cells by immunoblot analysis; format: functional, cell-based; how it was run: as §5
NCI-H596 [23] = assay: Effect on HSP90 protein expression in human NCI-H596 cells by immunoblot analysis; format: functional, cell-based; how it was run: as §5
NCI-H596 [24] = assay: Effect on JNK protein expression in human NCI-H596 cells by immunoblot analysis; format: functional, cell-based; how it was run: as §5
NCI-H596 [25] = assay: Effect on p53 mRNA expression in human NCI-H596 cells at 15 uM incubated for 2 to 6 hrs by RT-PCR; format: functional, cell-based
How it was run: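 H596 cells exposed to 15 µM for 2, 4 and 6 h, vehicle DMSO; total RNA extracted, one-step RT-PCR for p53 and β-actin mRNA.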

[26] = test system: Cellular tumor antigen p53 (Homo sapiens), P04637 [G245C]; assay: Induction of conformational changes in p53 G245C mutant in human NCI-H596 cells at 60 uM incubated for 1 hr at 32 degC by tryptophan fluorescence emission spectroscopy; format: cell-based
How it was run: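 6 µM purified G245C p53 DNA-binding domain incubated 1 h at 32 °C alone, with DMSO or 60 µM agent; intrinsic fluorescence emission 285–400 nm, excitation 280 nm, slit 5 nm, 3 scans averaged.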

MDA-MB-231 [27] = assay: Induction of apoptosis in human MDA-MB-231 cells expressing p53 R280K mutant at 10 uM incubated for 24 hrs by FITC/Annexin-V staining method; format: functional, cell-based
How it was run: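 MDA-MB-231 cells at 40–50% confluency treated with DMSO or 10 µM in DMSO for 24 h; washed in cold PBS, stained with FITC-Annexin V and propidium iodide, analysed by flow cytometry; early apoptotic (Annexin V+/PI−) fraction; mean ± SD of three experiments, unequal-variance two-sample t-test.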

[28] = test system: Cellular tumor antigen p53 (Homo sapiens), P04637 [G245C]; assay: Induction of p53 G245C mutant depletion in human NCI-H596 cells at 10 uM incubated for 2 hrs by immunoblot analysis; format: cell-based; how it was run: as §6
[29] = test system: Cellular tumor antigen p53 (Homo sapiens), P04637 [G245C]; assay: Induction of p53 G245C mutant depletion in human NCI-H596 cells at 20 uM incubated for 2 hrs by immunoblot analysis; format: cell-based; how it was run: as §6
[30] = test system: Cellular tumor antigen p53 (Homo sapiens), P04637 [G245C]; assay: Induction of p53 G245C mutant depletion in human NCI-H596 cells at 40 uM incubated for 2 hrs by immunoblot analysis; format: cell-based; how it was run: as §6
[31] = test system: Cellular tumor antigen p53 (Homo sapiens), P04637 [G245C]; assay: Induction of p53 G245C mutant depletion in human NCI-H596 cells at 15 uM up to 24 hrs by immunoblot analysis; format: cell-based; how it was run: as §6
[32] = test system: Cellular tumor antigen p53 (Homo sapiens), P04637 [G245C]; assay: Induction of p53 G245C mutant depletion in human NCI-H596 cells at 60 uM after 2 hrs by immunoblot analysis; format: cell-based; how it was run: as §6

Measured: Activity

S=C=NCCCCCc1ccccc1
active: [1] | [2]

S=C=NCCc1ccccc1
inactive: [3] | [8] | [9] | [10] | H1299 [13] | A549 | MCF7 | HCT-116 | NCI-H596 [19] | NCI-H596 [22] | NCI-H596 [23] | NCI-H596 [24] | NCI-H596 [25]
active: [4] tde | [5] tde | DU-145 tde | [6] tde | [7] tde | [11] | H1299 [12] | H1299 [14] | H1299 [15] | [1] | [2] | [16] | NCI-H596 [17] | MDA-MB-231 [18] | MDA-MB-468 | SW480 | [20] Dose-dependent effect | [21] tde

S=C=NCc1ccc(Oc2ccccc2)cc1
active: [1] | [2] | [26]

S=C=NC(c1ccccc1)(c1ccccc1)c1ccccc1
inactive: [1] | [2] | [16] | MDA-MB-231 [27]

S=C=NCc1ccccc1
active: [1] | [2] | [16] | [26] | MDA-MB-231 [27] | [28] | [29]

S=C=NCC(c1ccccc1)c1ccccc1
active: [1] | [2] | [16] | MDA-MB-231 [27]

S=C=NCCCCc1ccccc1
active: [1] | [2] | MDA-MB-231 [27]

C=CCN=C=S
inactive: [1] | [2] | [16] | [30]

C[C@@H](N=C=S)c1ccccc1
active: [26]
inactive: [1] | [2]

S=C=NCC1CCCCC1
inactive: [1] | [2] | [16] | MDA-MB-231 [27]

C[S+]([O-])CCCCN=C=S (centres undefined)
inactive: [1] | [2] | [16] | [26] | MDA-MB-231 [27] | [30]

S=C=Nc1ccccc1
inactive: [1] | [2] | [16]

S=C=NCc1ccc(Cl)cc1
active: [1] | [2] | [16]

S=C=NCCCc1ccccc1
active: [1] | [2] | [16] | MDA-MB-231 [27]

S=C=NCCCCCCc1ccccc1
active: [1] | [2]

CNCCc1ccccc1
inactive: [31] | [32] | [1]

COc1ccc(CN=C=S)cc1
active: [1] | [2] | [16]
